Results reported in PMC11742495 (Breast Cancer Research : BCR, 2025).
Changes are numbered by the printed parent chain. Like-named read-outs stand apart in the source and are kept apart here.

Key:
[1] = system: heterozygous, luciferase-tagged Y537S ESR1 MCF7 xenograft; experiment: Comparative murine xenograft study T6I-29-1A vs ICI; assay type: in vivo, NOD/SCID mice
endometrium = experiment: Uterine SERM agonist study; assay type: in vivo, BALB/c mice; conditions: ovariectomized mice, three days of treatment, with and without E2
How it was run: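 Adult ovariectomized BALB/c mice were randomized to 8 groups and dosed once daily for 3 consecutive days. Treatments: vehicle (0.2% Tween 80/0.5% CMC); E2 (0.1 mL of 0.1 µg/mL in 95% cottonseed oil/5% ethanol); test compound 50 mg/kg orally; reference SERM 50 mg/kg in vehicle; reference SERD 25 mg/kg in cottonseed oil/ethanol. Each active arm was run ± E2. Uteri were weighed, formalin-fixed, embedded and H&E-stained.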

[2] = molecular target: T1, Y537S ERα-SRC3 interaction (Homo sapiens, UniProt P03372, Y537S); experiment: cell-based; assay type: cell-based; conditions: for IC50: 1 nM E2, 48 h
T1 sequence (P03372 1-595 Y537S): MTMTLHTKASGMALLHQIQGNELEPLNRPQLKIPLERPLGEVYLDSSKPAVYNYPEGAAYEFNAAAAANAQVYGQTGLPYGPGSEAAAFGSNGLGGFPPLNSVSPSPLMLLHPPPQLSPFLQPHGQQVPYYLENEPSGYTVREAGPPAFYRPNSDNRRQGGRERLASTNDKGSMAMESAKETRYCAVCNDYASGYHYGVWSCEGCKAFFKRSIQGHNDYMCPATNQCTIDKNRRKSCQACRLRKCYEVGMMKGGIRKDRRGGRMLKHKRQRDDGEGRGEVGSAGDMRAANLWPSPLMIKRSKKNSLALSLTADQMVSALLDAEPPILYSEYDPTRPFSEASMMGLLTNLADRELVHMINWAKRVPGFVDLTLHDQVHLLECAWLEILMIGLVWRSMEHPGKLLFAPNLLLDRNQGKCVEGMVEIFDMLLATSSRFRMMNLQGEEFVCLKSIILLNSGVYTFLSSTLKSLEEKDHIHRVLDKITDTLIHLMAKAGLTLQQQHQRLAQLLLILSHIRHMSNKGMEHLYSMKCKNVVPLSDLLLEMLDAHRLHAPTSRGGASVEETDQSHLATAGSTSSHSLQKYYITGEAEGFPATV

WT ERα-SRC3 interaction = molecular target: T2, WT ERα-SRC3 interaction (Homo sapiens, UniProt P03372); experiment: cell-based; conditions: 1 nM E2, 48 h
T2 sequence (P03372 1-595): T1 sequence (P03372 1-595 Y537S) with S537Y

[3] = cited from earlier work
[4] = 25 mg/kg, T6I-29-1A IP five times per week, ICI SC once per week, vs vehicle
[5] = difference between WT-SRC3 and Y537S-SRC3

**Q.** Which “tumor bioluminescent signal (IVIS) vs vehicle” value ([1]; 25 mg/kg SC once per week) does the source give for `C[C@]12CC[C@@H]3c4ccc(O)cc4C[C@@H](CCCCCCCCC[S+]([O-])CCCC(F)(F)C(F)(F)F)[C@H]3[C@@H]1CC[C@@H]2O` (stereo partly shown) [ICI, fulvestrant] here?
**A.** no significant difference in bioluminescent signal

**Q.** And the final uterine weights ([1]; 25 mg/kg, T6I-29-1A IP five times per week, ICI SC once per week)?
**A.** significantly decreased final uterine weights

**Q.** What about the survival [1, 4] of the same compound?
**A.** significantly prolonged

**Q.** And the “tumor growth (digital caliper)” value [1, 4]?
**A.** significantly blunted tumor growth

**Q.** What about the “ER target gene expression in tumors (RT-qPCR)” value ([1]; no significance noted) of the same compound?
**A.** heightened

**Q.** And the endometrium thickness (endometrium)?
**A.** diminished the thickness

**Q.** With `C[C@@H]1Cc2c(ccc3[nH]ncc23)[C@@H](c2ccc(NC3CN(CCCF)C3)cn2)N1CC(F)(F)F` [Cam, camizestrant] as the compound, how does the ΔIC50 [2] read?
**A.** 44.67

**Q.** Which results are given for `C[C@@H]1Cc2c([nH]c3ccccc23)[C@@H](c2c(F)cc(NC3CN(CCCF)C3)cc2F)N1CC(F)(F)CO` [Gir, giredestrant]?
**A.** IC50 (WT ERα-SRC3 interaction; WT-SRC3 IC50 ± StDev): 0.68 ± 0.25 nM; IC50 (WT ERα-SRC3 interaction; WT-SRC3 Log(IC50) ± StDev): 0.676 nM; IC50 ([2]; Y537S-SRC3 IC50 ± StDev): 47.6 ± 11.4 nM; IC50 ([2]; Y537S-SRC3 Log(IC50) ± StDev): 47.9 nM; ΔIC50 [2, 5]: 46.95

**Q.** With `CCNCCc1ccc(CN(CC)c2cc(OC)ccc2[C@@H]2CCc3cc(O)ccc3C2)cc1` [Rad1901, elacestrant] as the compound, how does the ΔIC50 [2, 5] read?
**A.** 3560.03

**Q.** Which ΔIC50 [2, 5] does the source give for `Oc1ccc2c(c1)CC[C@H](c1ccccc1)[C@@H]2c1ccc(OCCN2CCCC2)cc1` [Laso, lasofoxifene] here?
**A.** 9.59

**Q.** For `CC/C(=C(\c1ccc(O)cc1)c1ccc(OCCN(C)C)cc1)c1ccccc1` [Compound 4OHT, 4-hydroxytamoxifen], which endometrium thickness (endometrium) is on record?
**A.** significantly increased width

**Q.** For `CC/C(=C(\c1ccccc1)c1ccc(OCCN(C)C)cc1)c1ccccc1` [tamoxifen], which protein binding [3] is on record?
**A.** greater than 98%
